Results reported in article PMC12009964 (Scientific Reports, 2025).

What was measured:
[1] = system: PCNA expression in Hela cells; test: PCNA mRNA expression by quantitative RT-PCR; format: cell-based, human; details: for inhibition rate of the expression of PCNA: Hela cells, qRT-PCR, 5 μM as printed in abstract; for inhibition at 10 µM: Homo sapiens, HeLa, read-out: Inhibition of PCNA expression
ERK5 = ERK5 (Homo sapiens, UniProt Q13164); test: Z'-LYTE Kinase Assay, Ser/Thr 4 peptide; format: biochemical; details: read-out: IC50 against ERK5 (Z'-LYTE kinase assay)
Chain of ERK5 (Q13164 2-816): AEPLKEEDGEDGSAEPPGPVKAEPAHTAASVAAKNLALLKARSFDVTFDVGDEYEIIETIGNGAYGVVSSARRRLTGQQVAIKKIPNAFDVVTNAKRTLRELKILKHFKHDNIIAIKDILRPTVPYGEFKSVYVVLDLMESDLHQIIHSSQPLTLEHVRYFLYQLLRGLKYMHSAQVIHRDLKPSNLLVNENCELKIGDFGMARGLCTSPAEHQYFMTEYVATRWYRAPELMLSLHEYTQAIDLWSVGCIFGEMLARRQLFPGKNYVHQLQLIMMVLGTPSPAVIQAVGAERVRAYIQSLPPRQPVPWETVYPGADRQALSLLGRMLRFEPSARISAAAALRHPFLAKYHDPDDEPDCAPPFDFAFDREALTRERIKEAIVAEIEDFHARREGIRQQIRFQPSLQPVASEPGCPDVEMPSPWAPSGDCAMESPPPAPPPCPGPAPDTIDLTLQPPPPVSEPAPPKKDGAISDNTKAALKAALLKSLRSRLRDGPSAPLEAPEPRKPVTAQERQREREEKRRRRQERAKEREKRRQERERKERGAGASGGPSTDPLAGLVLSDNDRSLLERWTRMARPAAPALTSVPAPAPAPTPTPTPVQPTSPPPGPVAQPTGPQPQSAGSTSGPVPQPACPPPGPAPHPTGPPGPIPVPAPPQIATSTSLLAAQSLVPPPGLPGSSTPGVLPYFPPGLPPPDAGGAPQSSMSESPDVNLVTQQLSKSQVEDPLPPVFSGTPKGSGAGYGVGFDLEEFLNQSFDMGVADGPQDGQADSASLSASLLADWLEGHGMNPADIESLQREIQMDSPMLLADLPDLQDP
How it was run: (§1)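 Coupled-enzyme, antibody-free fluorescence kinase assay on HeLa cell lysates (10–100 µg per well). Substrates: Ser/Thr 4 peptide for ERK5, Ser/Thr 3 peptide for ERK1/2. Test compound at 1.25, 2.5, 5 and 10 µM. Coumarin (Ex 400/Em 445 nm) and fluorescein (Ex 400/Em 520 nm) emissions read on a plate reader.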

ERK1/2 = test: Z'-LYTE Kinase Assay, Ser/Thr 3 peptide; format: biochemical, human; details: 1.25, 2.5, 5, and 10 µM
How it was run: as §1

[2] = system: AP-1 reporter in HeLa cells; test: ERK5-driven AP-1 reporter assay; format: cell-based, human; details: 5 µM
How it was run: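 HeLa cells (2 × 10^5 per well, 6-well) transiently lipofected with an AP-1-luc reporter vector carrying six AP-1 response elements. After transfection, cells received 5 µM test compound. AP-1 mRNA measured by RT-PCR (TRIzol RNA, reverse transcription, duplicate real-time reactions), with GAPDH as normaliser and the 2−∆∆Cq method.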

Hela cells [3] = test: DAPI staining assay; format: cell-based, human; details: 5 µM, 24 h, compared to DMSO
How it was run: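 HeLa cells (5 × 10^3) seeded in 24-well plates for 24 h, treated 24 h with test compound (1, 2.5 or 5 µM in methods). Fixed in 4% paraformaldehyde 10 min, washed, stained with 300 nM DAPI 15 min in the dark. Nuclear morphology of apoptotic cells examined by fluorescence microscopy.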

Hela cells [4] = test: Annexin V/Propidium iodide flow cytometry; format: cell-based, human; details: 5 µM, 24 h
How it was run: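 Apoptosis assay: HeLa cells (5 × 10^5) seeded in 6-well plates for 24 h, serum-starved 20 h, then exposed to test compound for 24 h (1, 2.5 or 5 µM in methods). Annexin V-FITC/PI kit staining, flow cytometry. Quadrants: lower right early apoptotic, upper right late apoptotic, upper left necrotic. Mean ± SD of three independent experiments.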

IC50 (ERK5) [µM]	Structure (SMILES)	inhibition rate of the expression of PCNA [1] [%]	effect on ERK1/2 kinase activity (ERK1/2)	expression of AP-1 [2]	apoptosis by DAPI staining (Hela cells [3])	increase of late apoptotic events compared with DMSO (Hela cells [4]) [%]	inhibition at 10 µM [1] [%]
5.1	CC(C)CCOc1cc(C[n+]2c(C(C)C)n(CCC(C)C)c3ccccc32)c(OCCC(C)C)c2ccccc12.[Br-] [4e, 3-((1,4-bis(isopentyloxy)naphthalen-2-yl)methyl)−1-isoamyl-2-isopropyl-1H-benzo[d]imidazol-3-ium bromide]	61.1	did not inhibit ERK1/2 kinase activity	significantly decreased	triggered apoptosis	10.8	–
–	COC(C)c1n(CCC(C)C)c2ccccc2[n+]1Cc1cc(OCCC(C)C)c2ccccc2c1OCCC(C)C (stereo not drawn) [4j, 3-((1,4-Bis(isoamyloxy)naphthalen-2-yl)methyl)−1-isoamyl-2-(1-methoxyethyl)−1H-benzo[d]imidazol-3-ium bromide]	–	–	–	–	–	57.4
9	Cc1cc2c(cc1C)[n+](Cc1cc(OCCC(C)C)c3ccccc3c1OCCC(C)C)cn2CCC(C)C.[Br-] [4k, 3-((1,4-Bis(isoamyloxy)naphthalen-2-yl)methyl)−1-isoamyl-5,6-dimethyl-1H-benzo[d]imidazol-3-ium bromide]	70.2	did not inhibit ERK1/2 kinase activity	significantly decreased	triggered apoptosis	14	70.2
–	CC(C)CCOc1cc(C[n+]2cn(CCC(C)C)c3cc(Br)c(Br)cc32)c(OCCC(C)C)c2ccccc12 [4m, 3-((1,4-Bis(isoamyloxy)naphthalen-2-yl)methyl)−5,6-dibromo-1-isoamyl-1H-benzo[d]imidazol-3-ium bromide]	–	–	–	–	–	57
